Compound activity deposited in PubChem BioAssay by The Scripps Research Institute Molecular Screening Center.
NPY-Y2 antag: blocks the human neuropeptide Y Y2 receptor; NPY-Y2 expressing cells, antagonist mode; inhibition, % at 2.7 µM; actives 0.99% (n = 140,000); in the data active means inhibition above about 17%
Target sequence (P49146 whole entry, looked up): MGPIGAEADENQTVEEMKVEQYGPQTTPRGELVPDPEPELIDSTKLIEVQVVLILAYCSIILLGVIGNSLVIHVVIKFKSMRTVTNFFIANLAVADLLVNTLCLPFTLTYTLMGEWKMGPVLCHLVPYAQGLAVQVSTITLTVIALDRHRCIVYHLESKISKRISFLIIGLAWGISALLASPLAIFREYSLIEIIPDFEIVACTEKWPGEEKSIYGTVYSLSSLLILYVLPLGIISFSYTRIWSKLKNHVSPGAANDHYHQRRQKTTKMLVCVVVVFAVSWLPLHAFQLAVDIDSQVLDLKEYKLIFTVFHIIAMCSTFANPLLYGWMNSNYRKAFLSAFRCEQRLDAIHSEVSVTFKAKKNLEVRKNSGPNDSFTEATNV
NPY1 pot ag: human NPY-Y1 potentiation or agonism, primary screen. activation, % at 3.6 µM. P25929. actives 0.37% (n = 220,000). NPY-Y1 expressing cells, potentiator/agonist activation; in the data active means activation above about 33%, passing the limit was not always enough;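 further: cells stimulated with NPY at EC10 then isoproterenol at EC100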
NPY2 pot ag: potentiates or activates human NPY-Y2 receptor; P49146; activation, % at 3.6 µM; actives 0.45% (n = 220,000); cells expressing NPY-Y2, potentiator/agonist read-out; in the data active means activation above about 27%;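 further: cells stimulated with NPY near EC25 plus isoproterenol at EC100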
NPY Y1 blocker: antagonists of human neuropeptide Y receptor Y1. AID 1040. P25929. actives 1% (n = 200,000). inhibition, % at 3.6 µM. HEK293-CNG Y1 cells, membrane potential fluorescence; NPY at EC95, then isoproterenol;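 active means inhibition above the campaign mean inhibition of all tested compounds plus 3 SD, cut at about 20% in these data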
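Test system: HEK293 cells co-expressing NPY Y1 receptor and cyclic-nucleotide gated channel; Also added: NPY (25 nM), isoproterenol (1 µM), Ro 20-1724 (25 µM); Compound dosing: one concentration, 3.6 µM, in 0.4% DMSO; Timing: dye 3 h, compound 60 min room temperature, stimulation 45 min; Technique: Membrane-potential fluorescent dye readout.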
NPY-Y1 antag ct: human NPY-Y1 antagonism in NPY-Y2 counter-screen. shares compounds with NPY-Y2 antag. cell-based NPY-Y1 antagonism counterscreen. inhibition, % at 3.6 µM. actives 19% (n = 710). AID 1256; in the data active means inhibition above about 20%;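 further: cells challenged with NPY then isoproterenol with cAMP sensed through a CNG channel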
NPY2 antag conf: confirmation of human neuropeptide Y receptor Y2 antagonists; inhibition, % at 2.8 µM; shares compounds with NPY-Y2 antag; HEK293 NPY-Y2 CNG channel, membrane potential fluorescence; AID 1257; actives 32% (n = 710);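 active means mean inhibition of triplicate wells above the hit cutoff set in the primary screen, cut at about 17% in these data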
Of the large screens only hits and unclear results are named; the others gave an inactive call (follow-up assays come after a bar, where shown). An excerpt weighted towards active compounds, which were near 1.8% of everything screened.

O=C(NC1CCCCC1)C(c1ccc2ncccc2c1)N(Cc1ccc(F)cc1)C(=O)c1cccs1 (stereo unspecified)	NPY-Y2 antag 31 | NPY-Y1 antag ct inactive | NPY2 antag conf inactive
O=S(=O)(Nc1ncnc2sc3c(c12)CCC3)c1cc(F)ccc1F	none (no result: NPY-Y2 antag, NPY Y1 blocker)
CCn1c(C)nc2cc(S(N)(=O)=O)ccc21	none (no result: NPY-Y2 antag)
Nc1nonc1-c1nc2ccccc2n1Cc1ccc(Cl)cc1	NPY-Y2 antag 27.8 | NPY-Y1 antag ct 28.4 | NPY2 antag conf 26.6
COc1cc(C(=O)Nc2ccc(C(N)=O)cc2)c([N+](=O)[O-])cc1OC	none (no result: NPY-Y2 antag)
COc1cccc(-c2nc(CS(=O)(=O)CC(=O)NCc3ccccc3OC)c(C)o2)c1	NPY-Y2 antag 22 | NPY-Y1 antag ct inactive | NPY2 antag conf inactive
CN(C)c1ccc(/C=C2\SC(=O)N(CC(O)Cn3c4ccccc4c4ccccc43)C2=O)cc1 (stereo unspecified)	NPY-Y2 antag 21.1 | NPY-Y1 antag ct 25.9 | NPY2 antag conf inactive
Cc1ccc(NC(=O)CCC(=O)NNC(=O)COc2cccc3ccccc23)c(C)c1	none
OC1(c2ccccc2)CCN(Cc2ccccc2)C2CCCCC21 (stereo unspecified)	NPY-Y2 antag 29.5 | NPY-Y1 antag ct inactive | NPY2 antag conf 42.8
CCCn1c2ccccc2c2cc(C(=O)O)ccc21	NPY-Y2 antag 19 | NPY-Y1 antag ct inactive | NPY2 antag conf inactive
CCOC(=O)N1CCC(n2c(SCC(=O)NCc3ccccc3)nc3ccccc3c2=O)CC1	none
O=C(O)CSc1nnc(-c2ccc3c(c2)OCO3)o1	NPY-Y2 antag 31.4 | NPY-Y1 antag ct inactive | NPY2 antag conf 18.0
Clc1ccc(C2=Nn3c(nnc3-c3n[nH]c4c3CCC4)SC2)cc1Cl	NPY-Y2 antag 67 | NPY-Y1 antag ct inactive | NPY2 antag conf 18
CCCOc1ccc(Br)cc1/C=N/O	NPY-Y2 antag 18 | NPY-Y1 antag ct 21 | NPY2 antag conf inactive
O=C(Nc1cc(C(F)(F)F)ccc1F)C1CCCCC1	none
COCCSc1nnc(NC(=O)c2ccc(NC(C)=O)cc2)s1	none (no result: NPY-Y2 antag)
Cc1cc(N2CCC(C)CC2)nc(NCc2ccccc2)n1	NPY-Y2 antag 17.4 | NPY-Y1 antag ct 32.6 | NPY2 antag conf 33.2
COc1ccc2c(c1OC)C(=O)N1N=C(c3ccc(-c4ccccc4)cc3)CC21 (stereo unspecified)	none (no result: NPY-Y2 antag)
CCOC(=O)c1cc(-c2ccccc2)sc1NC(=O)CC	NPY-Y2 antag 21 | NPY-Y1 antag ct inactive | NPY2 antag conf inactive
c1coc(Cn2nnnc2CN2CCN(C3CCCC3)CC2)c1	none
CN(C)CCOC(C1CCCCC1)C1CCCCC1	NPY-Y2 antag 27 | NPY-Y1 antag ct inactive | NPY2 antag conf inactive
COC(=O)Cn1c(=O)c2c(n(Cc3ccccc3)c1=O)N/C(=C/c1ccc(Br)cc1)C2=O	none (no result: NPY-Y2 antag, NPY Y1 blocker)
CCN(CC)C(=O)CSc1nc(-c2ccc(C)cc2)nc2c1COC(C)(C)C2	NPY-Y2 antag 19.9 | NPY-Y1 antag ct inactive | NPY2 antag conf inactive
Cc1ccc([N+](=O)[O-])cc1NC(=O)c1ccc(-c2ccccc2)cc1	NPY-Y2 antag 22.1 | NPY-Y1 antag ct inactive | NPY2 antag conf inactive
CCN(CC)c1ccc(C2C(C(=O)OC(C)C)C(=O)CC(C)(O)C2C(=O)OC(C)C)cc1 (stereo unspecified)	NPY-Y2 antag 18.5 | NPY-Y1 antag ct inactive | NPY2 antag conf inactive
COC(=O)c1ccc(C(C(=O)NC2CCCCC2)N(Cc2ccc(F)cc2)C(=O)Cc2cccs2)cc1 (stereo unspecified)	NPY-Y2 antag 19 | NPY-Y1 antag ct inactive | NPY2 antag conf inactive
O=C(O)C(Cc1ccccc1)N1C(=O)/C(=C/c2ccccc2)SC1=S (stereo unspecified)	none
O=C(CN1CCCC1)N1CCCc2c1c(=O)oc1ccc(OCc3ccccc3)cc21	NPY-Y2 antag 19.4 | NPY-Y1 antag ct 23.3 | NPY2 antag conf 27.6
COc1cccc(-c2nnc3sc(-c4ccccc4)nn23)c1	none
CC1CC(N(C(=O)C2CC2)c2ccccc2)c2ccccc2N1C(=O)C1CC1 (stereo unspecified)	none
C=C(C)CSc1nc2c(c(=O)[nH]c(=O)n2C)n1CCC(C)C	NPY-Y2 antag 22.1 | NPY-Y1 antag ct inactive | NPY2 antag conf inactive
CCOCCCn1c(=N)c(C(=O)NCc2ccc3c(c2)OCO3)cc2c(=O)n3ccccc3nc21	NPY-Y2 antag 23.0 | NPY-Y1 antag ct inactive | NPY2 antag conf inactive
Cc1ccc(S(=O)(=O)NC(CC(=O)O)c2ccccc2)cc1 (stereo unspecified)	none
COc1ccccc1N1CCN(C(=O)CSc2ncnc3scc(-c4ccccc4)c23)CC1	none
CCCCOc1ccccc1NC(=O)Cn1c(-c2nonc2N)nc2ccccc21	NPY-Y2 antag 51.0 | NPY-Y1 antag ct 50.5 | NPY2 antag conf 92.7
Cc1[nH]c2ccccc2c1/C=N/NC(N)=S	none (no result: NPY-Y2 antag, NPY Y1 blocker)
CC(=O)c1sc(NC(=O)C=C(C)C)nc1C	none
Cc1ccc(C(=O)N/C(=C\c2cccs2)c2nc3ccccc3[nH]2)cc1	none
COc1cccc2sc(N(CCCN(C)C)C(=O)c3sc4ccccc4c3Cl)nc12	NPY-Y2 antag 27.5 | NPY-Y1 antag ct inactive | NPY2 antag conf inactive
O=C(NCCNS(=O)(=O)c1ccc(Cl)cc1)c1cc(OCC(F)(F)F)ccc1OCC(F)(F)F	NPY-Y2 antag 38 | NPY-Y1 antag ct inactive | NPY2 antag conf inactive
COC(=O)c1ccc(COC(=O)CNC(=O)c2ccco2)cc1	none
O=C(/C=C/c1ccc2c(c1)OCO2)NCCSCc1cccc(Cl)c1	NPY-Y2 antag 18 | NPY-Y1 antag ct inactive | NPY2 antag conf inactive
COc1cccc(NC(=O)c2cc(OC)c(OC)c(OC)c2Br)c1	none
O=C(Nc1ccc(CN2CCCCC2)cc1)c1cc(Br)ccc1Cl	none (no result: NPY-Y2 antag)
CC(C)COP(=O)(OCC(C)C)C(Nc1ccccc1)c1ccc2c(c1)OCO2 (stereo unspecified)	NPY-Y2 antag 19.7 | NPY-Y1 antag ct inactive | NPY2 antag conf inactive
COc1ccc(CNc2nc3ccccc3n2CCN2CCCCC2)cc1	none (no result: NPY-Y2 antag)
Cc1cc(Oc2ccccc2)nc(NCc2ccccc2)n1	NPY-Y2 antag 20.4 | NPY-Y1 antag ct inactive | NPY2 antag conf inactive
CCOC(=O)NC(=O)c1cn(N(C)c2ncc(C(F)(F)F)cc2Cl)c(=O)[nH]c1=O	none (no result: NPY-Y2 antag)
COc1cccc(-c2nc(-c3ccc(NC(=O)Cc4ccccc4OC)cc3)no2)c1	NPY-Y2 antag 23 | NPY-Y1 antag ct inactive | NPY2 antag conf 115
Nc1nonc1C(=O)NCCNCc1ccccc1OCc1ccc(F)cc1	NPY-Y2 antag 17 | NPY-Y1 antag ct inactive | NPY2 antag conf inactive
Cc1ccc(-c2nc3ccccn3c2Nc2ccccc2)o1	none
O=S(=O)(/N=C(\Sc1ccc(Cl)cc1)c1ccccc1)c1ccccc1	none
Cc1ccc(NC(=O)CN(C)CC(=O)Nc2ccccc2Oc2ccccc2)cc1	none (no result: NPY-Y2 antag)
